NS3 helicase inh: blocks Hepatitis C virus NS3 helicase unwinding | NS3 helicase DNA unwinding, Cy5 molecular beacon fluorescence | inhibition, % at 10.9 µM | hit rate 0.56% among 290,000;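 active = inhibition above the mean of all tested compounds plus 3 SD, set per campaign, cut at about 35% in these data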
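Material: hepatitis C virus NS3 helicase domain fragment enzyme; measured by: Cy5 fluorescence, 0 and 60 min reads; control set: DMSO and thioflavine S; incubation: 60 min unwinding reaction at 25 °C after ATP addition; read-out basis: % inhibition from 60/0 min fluorescence ratio, DMSO 0%, thioflavine S 100%; repeats: singlicate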
EBNA-1 inh: blocks EBNA-1 binding to DNA. hit rate 0.34% among 300,000. AID 1950. inhibition, % at 14.8 µM. EBNA-1 DNA binding, fluorescence polarization; in the data active = inhibition above about 28%
PABP polyA inh: blocks human PABP binding to poly(A) RNA; AID 2014; fluorescence polarization; hit rate 1% among 290,000; inhibition, % at 35 µM;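 note: calls also rest on retests at 20 µM and on dose response follow-up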
Target sequence (P11940 whole entry, looked up): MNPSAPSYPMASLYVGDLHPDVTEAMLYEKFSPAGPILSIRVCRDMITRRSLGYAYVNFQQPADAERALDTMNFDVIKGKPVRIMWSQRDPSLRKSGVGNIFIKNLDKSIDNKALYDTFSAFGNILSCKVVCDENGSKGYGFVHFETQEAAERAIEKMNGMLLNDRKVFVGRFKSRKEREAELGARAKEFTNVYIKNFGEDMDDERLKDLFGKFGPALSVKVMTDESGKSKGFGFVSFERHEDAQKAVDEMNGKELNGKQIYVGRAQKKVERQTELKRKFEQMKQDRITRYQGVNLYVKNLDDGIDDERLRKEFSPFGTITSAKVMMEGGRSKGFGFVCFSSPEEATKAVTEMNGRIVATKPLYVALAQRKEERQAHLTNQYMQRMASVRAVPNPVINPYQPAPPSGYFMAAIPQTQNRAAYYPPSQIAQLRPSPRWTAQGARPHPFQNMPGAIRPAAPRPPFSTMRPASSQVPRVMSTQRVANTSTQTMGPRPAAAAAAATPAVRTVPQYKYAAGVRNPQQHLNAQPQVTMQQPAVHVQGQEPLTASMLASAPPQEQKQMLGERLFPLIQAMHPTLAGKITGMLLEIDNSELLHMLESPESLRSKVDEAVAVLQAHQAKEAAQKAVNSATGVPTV
eIF4H FP inh: inhibitors of RNA binding by human eIF4H; inhibition, % at 35 µM; AID 2012; Q15056; hit rate 0.94% among 290,000; eIF4H fluorescence polarization binding assay;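 note: calls also rest on retests at 20 µM and on dose response follow-up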
MLLE-PAM2 inh: inhibitors of microRNA-mediated deadenylation, human PABP1 MLLE binding; GST-MLLE / FITC-PAM2 fluorescence polarization; P11940; inhibition, % at 20 µM; hit rate 0.36% among 360,000; in the data active = inhibition above about 35%, passing the limit was not always enough
ZTA counter: ZTA (EBV) inhibition in EBNA-1 counter-screen. hit rate 0.15% among 320,000. P03206. inhibition, % at 11 µM. ZTA-DNA binding, fluorescence polarization. AID 2234; in the data active = inhibition above about 33%
NS3 helicase cf: confirmation of Hepatitis C virus NS3 helicase inhibitors. NS3 helicase DNA unwinding, Cy5 molecular beacon fluorescence. hit rate 31% among 1,600. AID 1943. shares compounds with NS3 helicase inh. inhibition, % at 10.9 µM;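 active = inhibition above the mean of all tested compounds plus 3 SD, cutoff set per campaign, cut at about 36% in these data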
DNA FID counter: displaces DNA intercalator in HCV helicase counter-screen | hit rate 4% among 1,600 | DNA fluorescent intercalator displacement, fluorescence | shares compounds with NS3 helicase inh | inhibition, % at 7.9 µM | AID 1945; in the data active = inhibition above about 37%;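 note: higher means more displacement of ethidium bromide from the DNA hairpin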
FID counter DR: displaces fluorescent intercalator from DNA, HCV helicase counter-screen; shares compounds with NS3 helicase inh; fluorescent intercalator displacement from DNA, fluorescence; AID 2172; 120 tested, under 10 active; IC50, µM
Hits are given with their value; i = inactive; ? = inconclusive; nt = not tested or not shown. In the library only some 2.1% were active in any assay of this set; here they are far more common. Unless noted, the rule behind the calls is not given here.

SMILES | NS3 helicase inh | EBNA-1 inh | PABP polyA inh | eIF4H FP inh | MLLE-PAM2 inh | ZTA counter | NS3 helicase cf | DNA FID counter | others
S=C(Nc1ccccc1)N1N=C(c2cccs2)CC1c1cccs1 (configuration not stated) | i | i | i | i | i | i | nt | nt
Cc1ccc2c(nc3s/c(=C\c4ccc(-c5ccccc5C(=O)O)o4)c(=O)n32)c1C | 44 | i | i | i | i | i | 65 | 50
COc1ccc(Cl)cc1NC(=O)NCc1cccnc1 | i | i | i | i | i | i | nt | nt
CC(C)c1ccc(SCc2noc(C(=O)NCC3CCCO3)c2C(=O)O)cc1 (configuration not stated) | 41 | i | i | i | i | i | i | i
Nc1nc(-c2ccco2)cs1 | 37.5 | i | 66.5 | 79.2 | i | i | i | i
O=C1CC(c2ccc(Cl)cc2)CC(=O)C1CS(=O)(=O)c1ccccc1 (configuration not stated) | 36 | i | i | i | i | i | 70 | i
Cc1ccc(NC(=O)C2=C(c3ccccc3)S(=O)(=O)CCS2(=O)=O)cc1 | 38.3 | i | i | i | i | i | 58.8 | i | FID counter DR=i
O=C(O)c1ccc(Cl)c2c1C1C=CCC1C(c1ccccn1)N2 (configuration not stated) | 62.6 | i | 81.2 | 99.7 | nt | i | 75.2 | i
N#Cc1c(N2CCCCC2)nc(N)c2c(N)nc3c(c12)CC(CCl)O3 (configuration not stated) | 58 | i | i | i | i | i | i | i
S=c1nc(COc2ccccc2)[nH]c2ccccc12 | 42 | i | i | i | i | i | i | i
Cc1ccc2nc(N3C(=O)C(O)=C(C(=O)c4ccc(C)o4)C3c3cccc(O)c3)sc2c1 (configuration not stated) | 44 | i | i | i | i | i | 106 | i
Nc1nc(-c2ccco2)c(-c2ccco2)s1 | 48.8 | i | ? | ? | 43.6 | i | i | i
COc1ccc([C@H]2C[C@@H](n3cc(C4CC4)nn3)[C@H](O)CN2Cc2cccs2)cc1 | nt | nt | nt | nt | i | nt | nt | nt
Cc1cccc(NC(=O)CN2C(=O)N/C(=C\c3cccn3-c3cccc(C(=O)O)c3)C2=O)c1 | 37 | i | i | i | i | i | i | i
Cc1ccc(C)n1Cc1ccc(C(=O)O)cc1 | 38 | 29 | 88 | 93 | i | 85 | 80 | i
Cc1cc(C)nc(N/N=C/C2=C(N3CCOCC3)C(=C\c3ccc(Cl)cc3)/CC2)n1 | 36 | i | i | i | i | i | i | i
CC(/C=C/c1ccco1)=N/NC(=O)c1ccc(C)nc1 | i | i | i | i | i | i | nt | nt
Cn1c(=O)c2ncn(CC(=O)Nc3ccc4oc(-c5cccc6ccccc56)nc4c3)c2n(C)c1=O | i | nt | nt | nt | nt | nt | nt | nt
Cc1ccc(NC(=O)CCS(=O)(=O)c2cccc3nonc23)cc1Cl | 42 | i | i | i | i | i | i | i
COc1ccc(N2CCN(C(c3cccs3)C(C)NC(=O)C(=O)N3CCCC3)CC2)cc1 (configuration not stated) | i | i | i | i | i | i | nt | nt
CC(/C=N/n1c(-c2ccco2)n[nH]c1=S)=C\c1ccco1 | 51 | i | i | i | i | i | i | i
COc1cc(C2C(C(=O)c3cccs3)=C(O)C(=O)N2c2cc(C)on2)ccc1O (configuration not stated) | 45 | i | i | i | i | i | i | 37
COc1ccccc1OCCCOc1cccc(/C=C2\SC(=O)NC2=O)c1 | 44 | i | i | i | i | i | 68 | i | FID counter DR=i
COc1ccc(-c2nnc(Nc3ccc(CC(N)=O)cc3)c3ccccc23)cc1 | i | i | i | i | i | i | nt | nt
Cn1c2ccccc2c2cc(/C=N/NC(=O)c3cc(O)ccc3O)ccc21 | 69 | i | 74 | 86 | i | i | i | i
SMILES | NS3 helicase inh | EBNA-1 inh | PABP polyA inh | eIF4H FP inh | MLLE-PAM2 inh | ZTA counter | NS3 helicase cf | DNA FID counter | others
Cc1ccc(-n2cccc2/C=C2/NC(=O)N(CC(=O)Nc3cccc(C)c3)C2=O)cc1 | i | i | i | i | i | i | nt | nt
CCc1ccccc1NC(=O)CN(C)Cc1c(O)ccc2ccccc12 | i | i | i | i | i | i | nt | nt
CCCCC(=O)NC(=S)Nc1cc(C(=O)O)ccc1Cl | 55 | i | i | i | i | i | i | i
O=C(COC(=O)CCC(=O)c1cccs1)Nc1cc(S(=O)(=O)N2CCOCC2)ccc1Cl | i | i | i | i | i | i | nt | nt
CC(C)C(=O)Nc1ccc2nn(-c3ccccc3)nc2c1 | i | i | i | i | i | i | nt | nt
CC(=O)c1sc(C(=O)O)c(-c2ccco2)c1-c1ccco1 | 52 | i | i | i | i | i | i | 39
COC(=O)c1ccc(C2/C(=C(\O)c3ccc4c(c3)OCCO4)C(=O)C(=O)N2c2nnc(C)s2)cc1 (configuration not stated) | i | i | i | i | i | i | nt | nt
CC(C)NC(=O)CSc1nc(N)c(NC(=O)c2ccccc2F)c(=O)[nH]1 | 65 | i | i | i | i | i | i | i
COc1ccccc1C(=O)NC(=S)N1CCc2ccccc21 | i | i | i | i | i | i | nt | nt
Cc1sc(NC(=O)CSC2=NCCS2)nc1-c1ccccc1 | i | i | i | i | i | i | nt | nt
CN(c1ccc(-c2csc(NC(=O)CCCc3nc4ccccc4c(=O)[nH]3)n2)cc1)S(C)(=O)=O | nt | nt | nt | nt | i | nt | nt | nt
COc1ccc2c(c1)O/C(=C\c1ccco1)C2=O | 44 | i | i | i | i | i | i | i
Cc1c(Br)c(O)c(Br)c(O)c1/C=N/n1c(-c2ccccc2)n[nH]c1=S | 36 | i | i | i | i | i | 70 | i
Cc1cc(C)n2cc(CSCc3ccco3)nc2n1 | i | i | i | i | i | i | nt | nt
O=[N+]([O-])c1ccc(Cl)c2c1C1C=CCC1C(c1ccccn1)N2 (configuration not stated) | i | i | i | i | i | i | nt | nt
CCOC(=O)c1cc(NC(=O)Cc2ccc(S(=O)(=O)N3CCOCC3)s2)cc(C(=O)OCC)c1 | nt | i | nt | nt | i | i | nt | nt
N#CNC(=Nc1ccccc1F)SCc1ccc(C(=O)O)cc1 | i | i | i | i | i | i | nt | nt
COc1ccccc1N=c1oc2c(OC)cccc2cc1C(=O)NCc1ccco1 | i | i | i | i | i | i | nt | nt
CCN(CC)S(=O)(=O)c1ccc(NC(=O)COC(=O)c2ccc(NC(=O)CC#N)cc2)cc1 | 41 | i | i | i | i | i | i | i
CN1CCN(C(=O)C(Cc2ccccc2)NS(=O)(=O)c2ccc3c(c2)CCC(=O)N3)CC1 (configuration not stated) | i | i | i | i | i | i | nt | nt
COc1ccc(N(C(C)C(=O)N/N=C/c2cc(Br)c(C)o2)S(C)(=O)=O)cc1 (configuration not stated) | i | i | i | i | i | i | nt | nt
Cc1cc2oc(=O)cc(-c3cc4ccccc4o3)c2cc1O | 39.4 | i | nt | nt | i | i | i | i
O=C(O)c1cc(N/N=C/C=C/c2ccccc2[N+](=O)[O-])ccc1Cl | 43 | i | i | i | i | i | 52 | i

Screening data: PubChem, several laboratories
